What is called pKi is the negative decadic logarithm of the Ki, by convention in mol/L. A higher pKi goes with a small Ki.

The text below walks through data of ChEMBL document CHEMBL1154048, “Design, synthesis and pharmacological evaluation of new 1-[3-(4-arylpiperazin-1-yl)-2-hydroxy-propyl]-3,3-diphenylpyrrolidin-2-one derivatives with antiarrhythmic, antihypertensive, and alpha-adrenolytic activity” (Eur J Med Chem, 2009).

The target of the test is T1, Adrenergic receptor alpha-1 (Rattus norvegicus, UniProt P15823+P23944+P43140).
T1 sequence (P15823 whole entry): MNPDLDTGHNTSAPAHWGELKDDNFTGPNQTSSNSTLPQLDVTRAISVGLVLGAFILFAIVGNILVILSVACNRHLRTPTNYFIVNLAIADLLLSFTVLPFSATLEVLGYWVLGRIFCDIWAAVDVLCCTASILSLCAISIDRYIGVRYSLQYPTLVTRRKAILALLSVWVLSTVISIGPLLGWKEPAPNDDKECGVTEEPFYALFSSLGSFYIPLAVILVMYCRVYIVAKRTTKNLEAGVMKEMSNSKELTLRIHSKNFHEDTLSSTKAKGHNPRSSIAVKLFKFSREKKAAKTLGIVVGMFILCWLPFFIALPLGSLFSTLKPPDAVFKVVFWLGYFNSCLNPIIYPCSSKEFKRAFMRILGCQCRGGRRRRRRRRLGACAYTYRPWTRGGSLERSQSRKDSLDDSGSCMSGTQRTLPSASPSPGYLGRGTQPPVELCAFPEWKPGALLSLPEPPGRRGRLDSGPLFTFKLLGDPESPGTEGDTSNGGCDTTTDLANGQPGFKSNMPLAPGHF
T1 sequence (P23944 whole entry): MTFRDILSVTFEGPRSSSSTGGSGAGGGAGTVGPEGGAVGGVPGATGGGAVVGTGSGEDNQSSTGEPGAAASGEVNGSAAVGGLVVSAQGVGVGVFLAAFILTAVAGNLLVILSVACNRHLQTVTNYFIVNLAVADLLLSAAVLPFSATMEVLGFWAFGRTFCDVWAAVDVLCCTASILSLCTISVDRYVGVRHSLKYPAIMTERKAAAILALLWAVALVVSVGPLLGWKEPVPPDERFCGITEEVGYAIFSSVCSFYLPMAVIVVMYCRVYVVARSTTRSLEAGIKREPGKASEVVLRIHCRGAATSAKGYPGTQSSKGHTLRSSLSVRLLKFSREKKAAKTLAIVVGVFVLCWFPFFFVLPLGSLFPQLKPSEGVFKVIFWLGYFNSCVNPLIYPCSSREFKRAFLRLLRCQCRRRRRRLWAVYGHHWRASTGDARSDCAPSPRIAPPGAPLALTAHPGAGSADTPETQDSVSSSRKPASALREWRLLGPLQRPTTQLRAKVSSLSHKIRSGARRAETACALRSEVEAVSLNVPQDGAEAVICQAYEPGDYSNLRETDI
T1 sequence (P43140 whole entry): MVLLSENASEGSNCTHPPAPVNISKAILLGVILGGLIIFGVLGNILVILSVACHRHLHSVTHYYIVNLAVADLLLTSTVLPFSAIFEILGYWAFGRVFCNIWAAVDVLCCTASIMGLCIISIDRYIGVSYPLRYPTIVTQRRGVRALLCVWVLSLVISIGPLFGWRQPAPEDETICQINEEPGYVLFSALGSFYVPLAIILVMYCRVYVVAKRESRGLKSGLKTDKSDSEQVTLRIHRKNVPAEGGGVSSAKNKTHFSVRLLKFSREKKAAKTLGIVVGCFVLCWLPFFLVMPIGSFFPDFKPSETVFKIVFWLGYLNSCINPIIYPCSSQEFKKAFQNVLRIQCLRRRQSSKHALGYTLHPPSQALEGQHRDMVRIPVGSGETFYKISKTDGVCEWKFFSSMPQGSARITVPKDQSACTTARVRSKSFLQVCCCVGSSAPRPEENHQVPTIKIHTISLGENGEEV
The experiment in a line: Displacement of [3H]prazosin from alpha1 adrenergic receptor in rat cerebral cortex by liquid scintillation counting. In kind it is tissue-based. The method, boiled down: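 Rat cerebral cortex was homogenized in ice-cold 50 mM Tris–HCl pH 7.6, centrifuged 20 000 × g for 20 min at 0–4 °C, and washed once more. Membranes were incubated with [3H]prazosin 0.2 nM and seven to eight compound concentrations (10^-11–10^-4 M), with phentolamine defining nonspecific binding. Bound ligand was filtered on glass fiber and counted by liquid scintillation. Runs were in duplicate, and Ki was calculated by Cheng–Prusoff.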
(In general: In a radioligand displacement assay an active substance lowers the binding of a labelled ligand.)
`CCOc1ccccc1N1CCN(CC(O)CN2CCC(c3ccccc3)(c3ccccc3)C2=O)CC1.Cl.Cl` (stereo unspecified): the negative-log Ki (pKi) came to 7.28.

Consider `COc1ccc(N2CCN(CC(O)CN3CCC(c4ccccc4)(c4ccccc4)C3=O)CC2)cc1.Cl.Cl` (stereo unspecified), for which the negative-log Ki (pKi) was determined as 5.36.

Turning to `COc1ccccc1N1CCN(CC(O)CN2CCC(c3ccccc3)(c3ccccc3)C2=O)CC1.Cl.Cl` (stereo unspecified), the negative logarithm of the Ki (pKi) was found to be 6.8.

In turn, `Cl.Cl.O=C1N(CC(O)CN2CCN(c3ccccc3)CC2)CCC1(c1ccccc1)c1ccccc1` (stereo unspecified) came in with a pKi of 6.74.

Consider `Cl.Cl.O=C1N(CC(O)CN2CCN(c3ccccc3C(F)(F)F)CC2)CCC1(c1ccccc1)c1ccccc1` (stereo unspecified), for which the pKi was 5.89.

Regarding `Cc1ccccc1N1CCN(CC(O)CN2CCC(c3ccccc3)(c3ccccc3)C2=O)CC1.Cl.Cl` (stereo unspecified), the negative-log Ki (pKi) turned out to be 6.69.
